Assay results as given in ChEMBL document CHEMBL2346587, “Design, synthesis, and evaluation of a water-soluble antofine analogue with high antiproliferative and antitumor activity” (Bioorg Med Chem, 2013).
Activity calls are given as the source filed them. No cut-off for these calls is given here.

Legend:
A549 [1] = assay: Cell cycle arrest in human A549 cells assessed as accumulation at G2/M phase at 200 nM after 24 hrs by flow cytometry (reference value: 22.84 %); type: functional
A549 [2] = assay: Inhibition of MDR-1 gene expression in human paclitaxel-resistant A549 cells at 50 to 200 nM after 48 hrs by RT-PCR analysis; type: functional, cell-based
In short: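 A549-Pa cells (1 × 10^5 per 100 mm dish) exposed for 48 h; RNA isolated with TRI reagent, 1 µg reverse-transcribed with AMV RT and oligo(dT)15. MDR-1 amplified with specific primers: 94 °C 4 min; 35 cycles of 94 °C 30 s, 55 °C 30 s, 72 °C 30 s; 72 °C 5 min. Products resolved on 2% agarose, SYBR Safe stained.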

A549 [3] = assay: Antitumor activity against human A549 cells xenografted in athymic nu/nu BALB/c mouse assessed as inhibition of Ki-67 expression at 5 to 10 mg/kg, ip administered 35 days post-implantation 3 times a week by immunohistochemistry; type: functional, organism-based
In short: (§1)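 Female athymic BALB/c nu/nu mice, six weeks old; 2 × 10^6 A549 or A549-Pa cells in 0.1 mL RPMI injected s.c. into right flank on day 0. Dosing began at 95–100 mm3 tumour volume: drug in 1% cremophore in PBS given i.p. three times weekly; controls got vehicle; five mice/group. Tumour volume tracked every 3–5 days; tumours excised and weighed at end; sections immunostained for Ki-67.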

A549 [4] = assay: Antitumor activity against paclitaxel-resistant human A549 cells xenografted in ip dosed athymic nu/nu BALB/c mouse assessed as inhibition of P-gp expression administered 35 days post-implantation 3 times a week by immunohistochemistry; type: functional, organism-based
In short: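 A549-Pa (paclitaxel-resistant) xenografts in female athymic BALB/c nu/nu mice, grown s.c. in right flank and treated i.p. three times weekly in 1% cremophore/PBS once tumours reached 95–100 mm3. Excised tumour sections incubated overnight at 4 °C with P-glycoprotein antibody, detected by HRP-polymer system, hematoxylin counterstain, viewed by microscopy.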

A549 [5] = assay: Inhibition of AKT/mTOR signaling in human A549 cells assessed as inhibition of eIF4E phosphorylation at 50 to 400 nM after 24 hrs by Western blot analysis; type: cell-based
In short: (§2)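 A549 cells plated at 3 × 10^5 per 60 mm dish, grown 24 h, then exposed to a concentration series for 24 h. Lysed in boiling SDS sample buffer with NaF and orthovanadate; protein by BCA; 25–50 µg run on 8–15% SDS-PAGE, transferred to PVDF, blocked in 5% milk/PBST, primary antibodies overnight at 4 °C, secondary 1–2 h, ECL detection.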

[6] = molecular target: T1, ATP-dependent translocase ABCB1 (Homo sapiens, UniProt P08183); assay: Inhibition of P-gp activity in human […] A549 cells potentiation of 10 uM paclitaxel-induced cytotoxicity at 0.2 uM by SRB assay; type: cell-based; settings: a549, 0.2 µM
T1 sequence (P08183 whole entry): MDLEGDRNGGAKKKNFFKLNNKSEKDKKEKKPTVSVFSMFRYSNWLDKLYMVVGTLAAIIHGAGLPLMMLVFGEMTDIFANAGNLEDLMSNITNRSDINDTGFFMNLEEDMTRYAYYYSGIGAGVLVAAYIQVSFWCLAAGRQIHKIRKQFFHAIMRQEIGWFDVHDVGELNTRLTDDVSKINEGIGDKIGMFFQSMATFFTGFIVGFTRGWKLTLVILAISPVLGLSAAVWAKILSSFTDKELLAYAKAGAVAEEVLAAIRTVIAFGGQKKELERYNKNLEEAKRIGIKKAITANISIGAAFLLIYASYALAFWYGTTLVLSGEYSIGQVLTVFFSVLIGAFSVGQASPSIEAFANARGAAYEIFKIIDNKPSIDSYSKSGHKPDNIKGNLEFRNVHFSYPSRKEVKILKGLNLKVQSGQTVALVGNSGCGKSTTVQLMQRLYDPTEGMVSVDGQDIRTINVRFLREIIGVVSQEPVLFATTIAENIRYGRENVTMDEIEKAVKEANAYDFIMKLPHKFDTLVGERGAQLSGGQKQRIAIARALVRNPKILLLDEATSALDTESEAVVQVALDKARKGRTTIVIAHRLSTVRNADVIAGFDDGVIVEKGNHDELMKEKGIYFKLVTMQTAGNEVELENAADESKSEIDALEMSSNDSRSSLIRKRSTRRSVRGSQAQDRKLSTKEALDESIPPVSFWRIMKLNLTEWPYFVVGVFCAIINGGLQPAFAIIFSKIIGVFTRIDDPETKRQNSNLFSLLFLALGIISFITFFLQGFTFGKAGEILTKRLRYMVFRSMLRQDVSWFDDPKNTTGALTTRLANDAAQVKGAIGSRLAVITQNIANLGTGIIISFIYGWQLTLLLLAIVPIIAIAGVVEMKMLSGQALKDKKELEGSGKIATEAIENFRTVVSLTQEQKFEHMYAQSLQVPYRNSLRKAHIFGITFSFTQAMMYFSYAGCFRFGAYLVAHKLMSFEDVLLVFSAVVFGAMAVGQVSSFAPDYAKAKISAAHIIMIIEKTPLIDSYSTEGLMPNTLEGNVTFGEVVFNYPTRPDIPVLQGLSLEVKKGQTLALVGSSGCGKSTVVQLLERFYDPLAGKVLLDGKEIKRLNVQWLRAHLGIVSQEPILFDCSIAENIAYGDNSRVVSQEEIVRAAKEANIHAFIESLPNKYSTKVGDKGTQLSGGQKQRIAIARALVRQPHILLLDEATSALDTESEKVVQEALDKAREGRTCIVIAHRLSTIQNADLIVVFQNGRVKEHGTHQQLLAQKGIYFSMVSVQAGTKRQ

A549 [7] = assay: Inhibition of AKT/c-myc signaling in human A549 cells assessed as reduction in cyclin E protein expression at 50 to 400 nM after 24 hrs by Western blot analysis; type: cell-based; in short: as §2
SK-HEP1 = assay: Cytotoxicity against human SKHEP1 cells after 72 hrs by SRB assay; type: functional, cell-based; settings: SK-HEP1, 72 h
In short: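 SRB growth assay: 5 × 10^3 cells/well exposed to a concentration series for 72 h; fixed in 10% TCA 30 min at 4 °C, stained with 0.4% SRB in 1% acetic acid 30 min, dye dissolved in 10 mM Tris pH 10.0, absorbance at 515 nm. Viability relative to vehicle control; IC50 by non-linear regression; at least three experiments. A549-Pa is a paclitaxel-resistant A549 subline.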

[8] = molecular target: T1, ATP-dependent translocase ABCB1; assay: Inhibition of P-gp activity in human paclitaxel-resistant A549 cells potentiation of 2.5 uM gefitinib-induced cytotoxicity at 0.05 uM by SRB assay; type: cell-based; settings: a549, 0.05 µM
In short: (§3)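 A549-Pa cells plated at 5 × 10^4 cells/well and co-treated for 48 h with the compound (0–200 nM) plus paclitaxel or gefitinib; growth inhibition by SRB assay. Combination index computed at the 50% inhibition level as CI = D1/(Dx)1 + D2/(Dx)2, comparing combined versus single-agent concentrations.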

[9] = molecular target: T1, ATP-dependent translocase ABCB1; assay: Inhibition of P-gp activity in human paclitaxel-resistant A549 cells potentiation of 10 uM paclitaxel-induced cytotoxicity at 0.2 uM by SRB assay; type: cell-based; settings: a549, 0.2 µM; in short: as §3
A549 [10] = assay: Cell cycle arrest in human A549 cells assessed as accumulation at S phase at 400 nM after 24 hrs by flow cytometry (reference value: 13.38 %); type: functional
A549 [11] = assay: Cell cycle arrest in human A549 cells assessed as accumulation at G0/G1 phase at 50 nM after 24 hrs by flow cytometry (reference value: 62.38 %); type: functional
[12] = Inhibition of Wnt signaling in human A549 cells assessed as inhibition of […] expression after 24 hrs by Western blot analysis; type: cell-based
In short: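 A549 cells were seeded at 3 × 10^5 per 60 mm dish, grown 24 h, then given graded compound concentrations for 24 h. Lysis was in boiling SDS buffer, with BCA protein assay. 25–50 µg per lane was run on 8–15% SDS-PAGE and blotted to PVDF. Primary antibodies (1:1000–1:2000) went on overnight at 4 °C, then secondary and ECL read-out.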

A549 [13] = assay: Antitumor activity against paclitaxel-resistant human A549 cells xenografted in athymic nu/nu BALB/c mouse assessed as inhibition of tumor growth at 5 mg/kg, ip administered 35 days post-implantation 3 times a week relative to control; type: functional; settings: 840 h, route intraperitoneal, read-out: TGI; in short: as §1
A549 [14] = assay: Cell cycle arrest in human A549 cells assessed as accumulation at G2/M phase at 400 nM after 24 hrs by flow cytometry (reference value: 22.84 %); type: functional
A549 [15] = assay: Cell cycle arrest in human A549 cells assessed as accumulation at S phase at 50 nM after 24 hrs by flow cytometry (reference value: 13.38 %); type: functional
[16] = molecular target: TCF4/beta-catenin (Homo sapiens) (UniProt P35222+Q9NQB0); assay: Inhibition of transcription activity of […]/TCF4 (unknown origin) expressed in HEK293 cells after 24 hrs by luciferase reporter gene assay; type: cell-based
In short: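 HEK293 cells were co-transfected for 24 h with 100 ng TOPflash β-catenin/Tcf reporter and 5 ng pRL-SV40. Graded compound concentrations were then added for 24 h. Firefly activity was read with a dual-luciferase system and normalized to Renilla. Significance was tested against DMSO control.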

A549 [17] = assay: Cell cycle arrest in human A549 cells assessed as accumulation at S phase at 100 nM after 24 hrs by flow cytometry (reference value: 13.38 %); type: functional
Mus musculus = assay: Toxicity in paclitaxel-resistant human A549 cells xenografted athymic nu/nu BALB/c mouse assessed as body weight change at 5 to 10 mg/kg, ip administered 3 times a week; type: organism-based; parameters: dose 5-10 mg/kg, route intraperitoneal; settings: in vivo
In short: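 Six-week-old female BALB/c nu/nu mice received 2 × 10^6 A549-Pa cells in 0.1 mL RPMI subcutaneously in the right flank. Dosing began at 95–100 mm3 tumor volume, with five mice per group randomized. Compound in 1% cremophore/PBS was given intraperitoneally three times weekly; controls received equal vehicle volume. Body weight and overt toxicity were monitored.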

For `COc1ccc2c3c(c4cc(OC)c(OC)cc4c2c1)C[C@@]1(CO)CCCN1C3`, the Activity (A549 [1]) was 18.33%, the inhibition (A549 [2]) was “Active” and the inhibition (A549 [3]) was “Active”. For the same compound, the inhibition (A549 [4]) was “Dose-dependent effect”, the inhibition (A549 [5]) was “Active” and the “fractional inhibitory concentration index (FICI)” value [6] was 1.002. For the same compound, the inhibition (A549 [7]) was “Active”, the IC50 (SK-HEP1) was 0.06 µM and the “fractional inhibitory concentration index (FICI)” value [8] was 0.653. For the same compound, the “fractional inhibitory concentration index (FICI)” value [9] was 0.413, the Activity (A549 [10]) was 11.37% and the Activity (A549 [11]) was 66.07%. The inhibition [12] was “Dose-dependent effect”, the inhibition in vivo at 5 mg/kg (A549 [13]) was 38.4% and the Activity (A549 [14]) was 20.41%. The Activity (A549 [15]) was 12.08%, the inhibition [16] was “Dose-dependent effect” and the Activity (A549 [17]) was 10.78%. The Activity (Mus musculus) was “Non-toxic”.
